# Experimental data: ChEMBL document CHEMBL3870359, “Design and Synthesis of Novel Meta-Linked Phenylglycine Macrocyclic FVIIa Inhibitors” (ACS Med Chem Lett, 2017)
# pKi: −log10 of the molar value.
# Assays:
# [1] = Permeability of the compound at pH 7.4 by PAMPA; assay type: ADME; conditions: read-out: permeability
# [2] = target: T1, Coagulation factor VII/tissue factor (Homo sapiens, UniProt P08709); assay: Inhibition of recombinant human factor-7a/TF using S2288 as substrate measured after 60 mins at 37 degC; assay type: protein-complex assay
# In short: (§1)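 Ki determined against recombinant human TF/FVIIa enzyme, each value averaged from two experiments. The assay was first run at 25 °C and later moved to 37 °C to better approximate physiological conditions.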
# [3] = Half life in rat liver microsomes; assay type: ADME
# [4] = Half life in human liver microsomes; assay type: ADME
# [5] = Anticoagulant activity in factor 7 deficient human plasma assessed as concentration required for prolongation of prothrombin time; assay type: functional
# In short: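 Clotting (prothrombin time) assay in FVII-deficient human plasma. Read-out is the compound concentration that prolongs clotting time 2-fold (EC2X, μM).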
# [6] = Permeability of the compound at pH 5.5 by PAMPA; assay type: ADME; conditions: read-out: permeability
# Kallikrein-1 = Kallikrein-1 (Homo sapiens, UniProt P06870); assay: Inhibition of tissue Kallikrein-1 (unknown origin)
# [7] = target: Vitamin K-dependent protein C (Homo sapiens, UniProt P04070); assay: Inhibition of activated protein C (unknown origin)
# [8] = target: T1, Coagulation factor VII/tissue factor; assay: Inhibition of recombinant human factor-7a/TF using S2288 as substrate measured after 60 mins at 25 degC; assay type: protein-complex assay; in short: as §1
# [9] = Oral bioavailability in rat; assay type: ADME, organism-based; conditions: in vivo
# Vitamin K-dependent protein C, sequence (P04070 43-197 limits assumed): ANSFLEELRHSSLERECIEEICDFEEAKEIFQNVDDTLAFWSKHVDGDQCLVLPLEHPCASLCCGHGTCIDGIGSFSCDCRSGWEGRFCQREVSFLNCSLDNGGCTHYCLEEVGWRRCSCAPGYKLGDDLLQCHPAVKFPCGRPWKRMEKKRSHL
# Vitamin K-dependent protein C, sequence (P04070 212-461 limits assumed): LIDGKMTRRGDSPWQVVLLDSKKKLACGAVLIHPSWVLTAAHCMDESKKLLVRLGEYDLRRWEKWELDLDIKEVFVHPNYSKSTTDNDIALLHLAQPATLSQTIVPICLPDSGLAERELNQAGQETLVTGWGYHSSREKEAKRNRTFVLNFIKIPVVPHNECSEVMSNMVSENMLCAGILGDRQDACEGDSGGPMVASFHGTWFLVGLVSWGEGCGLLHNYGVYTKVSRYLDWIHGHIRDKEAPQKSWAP
# T1 sequence (P08709 61-212 limits assumed): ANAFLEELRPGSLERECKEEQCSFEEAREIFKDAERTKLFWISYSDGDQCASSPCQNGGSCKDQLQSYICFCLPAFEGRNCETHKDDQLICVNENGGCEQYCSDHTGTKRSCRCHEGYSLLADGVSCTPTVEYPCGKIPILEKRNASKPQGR
# T1 sequence (P08709 213-466 limits assumed): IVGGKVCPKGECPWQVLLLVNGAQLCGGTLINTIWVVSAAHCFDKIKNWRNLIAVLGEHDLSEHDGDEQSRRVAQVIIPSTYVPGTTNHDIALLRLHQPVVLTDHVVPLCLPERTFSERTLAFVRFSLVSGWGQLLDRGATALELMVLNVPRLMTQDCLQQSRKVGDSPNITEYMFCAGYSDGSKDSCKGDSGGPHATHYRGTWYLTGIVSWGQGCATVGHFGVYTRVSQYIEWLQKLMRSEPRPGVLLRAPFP
# T1 sequence (P13726 33-295 partner limits assumed): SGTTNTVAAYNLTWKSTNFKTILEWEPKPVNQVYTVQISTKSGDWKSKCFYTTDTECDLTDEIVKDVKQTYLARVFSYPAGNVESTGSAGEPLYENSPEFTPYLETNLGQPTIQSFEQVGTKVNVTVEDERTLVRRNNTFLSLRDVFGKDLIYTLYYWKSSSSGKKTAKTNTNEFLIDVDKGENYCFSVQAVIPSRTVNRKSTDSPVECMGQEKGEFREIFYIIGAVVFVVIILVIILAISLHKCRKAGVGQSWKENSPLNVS
# Kallikrein-1, sequence (P06870 whole entry): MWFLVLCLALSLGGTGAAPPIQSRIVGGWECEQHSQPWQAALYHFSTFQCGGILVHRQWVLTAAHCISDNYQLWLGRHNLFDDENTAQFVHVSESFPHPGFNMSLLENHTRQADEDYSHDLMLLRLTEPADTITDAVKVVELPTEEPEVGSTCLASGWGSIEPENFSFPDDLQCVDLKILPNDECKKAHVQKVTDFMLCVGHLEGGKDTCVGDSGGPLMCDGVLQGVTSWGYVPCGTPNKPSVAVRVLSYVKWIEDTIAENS
pKi [2],half-life [3] [min],half-life [4] [min],pKi [8],SMILES,2PT [5] [µM],further results
7.74,16,14,,COc1ccc2cc1CCC(=O)Nc1ccc(S(=O)(=O)C3CC3)c(c1)CN(C)C(=O)[C@@H]2Nc1ccc2c(N)ncc(F)c2c1,11,Papp [1]: 54 ×10⁻⁶ cm/s; Papp [6]: 35 ×10⁻⁶ cm/s
7.57,64,32,,CN1Cc2cc(ccc2S(=O)(=O)C2CC2)NC(=O)CCc2cc(ccc2OCC(F)F)[C@@H](Nc2ccc3c(N)ncc(F)c3c2)C1=O,15,pKi (Kallikrein-1): 6.85; Papp [6]: 8.8 ×10⁻⁶ cm/s; pKi [7]: 5.92
9.62,39,31,,C[C@@H]1CC(=O)Nc2ccc(S(=O)(=O)C3CC3)c(c2)CN(C)C(=O)[C@H](Nc2ccc3c(N)ncc(F)c3c2)c2ccc(OCC(F)F)c1c2,3.5,pKi (Kallikrein-1): 8.03; pKi [7]: 7.41
7.24,,,> 8.30,CN1Cc2cc(ccc2S(=O)(=O)C2CC2)NC(=O)CCc2cccc(c2)[C@@H](Nc2ccc3c(N)nccc3c2)C1=O,,
6.39,8,14,,COc1c(F)cc2cc1CCC(=O)Nc1ccc(S(=O)(=O)C3CC3)c(c1)CN(C)C(=O)[C@@H]2Nc1ccc2c(N)ncc(F)c2c1,41,
6.68,,,,CN1Cc2cc(ccc2S(=O)(=O)C2CC2)NC(=O)CCc2cc(ccc2F)[C@@H](Nc2ccc3c(N)ncc(F)c3c2)C1=O,26,
8.20,,,,CN1CCc2cccc(c2)[C@@H](Nc2ccc3c(N)nccc3c2)C(=O)N(C)Cc2cc(ccc2S(=O)(=O)C2CC2)NC1=O,,
7.59,23,23,,CN1Cc2cc(ccc2S(=O)(=O)C2CC2)NC(=O)CCc2cc(ccc2OCC2CC2)[C@@H](Nc2ccc3c(N)ncc(F)c3c2)C1=O,29,
6.54,46,15,,COc1cc2cc(c1)[C@@H](Nc1ccc3c(N)ncc(F)c3c1)C(=O)N(C)Cc1cc(ccc1S(=O)(=O)C1CC1)NC(=O)CC2,14,Papp [1]: 29 ×10⁻⁶ cm/s; Papp [6]: 1.5 ×10⁻⁶ cm/s
7.11,5,26,,CN1Cc2cc(ccc2S(=O)(=O)C2CC2)NC(=O)CCc2cc(ccc2C2CC2)[C@@H](Nc2ccc3c(N)ncc(F)c3c2)C1=O,26,
6.59,33,13,,CN1Cc2cc(ccc2S(=O)(=O)C2CC2)NC(=O)CCc2cccc(c2)[C@@H](Nc2ccc3c(N)ncc(F)c3c2)C1=O,10,Papp [1]: 12 ×10⁻⁶ cm/s; Papp [6]: 6.7 ×10⁻⁶ cm/s; bioavailability [9]: 3.7%
,,,7.77,CN1Cc2cc(ccc2S(=O)(=O)C2CC2)NC(=O)NCCc2cccc(c2)[C@@H](Nc2ccc3c(N)ncc(F)c3c2)C1=O,,
6.70,6,5,7.85,CN1CCc2cccc(c2)[C@@H](Nc2ccc3c(N)ncc(F)c3c2)C(=O)N(C)Cc2cc(ccc2S(=O)(=O)C2CC2)NC1=O,,Papp [1]: 22 ×10⁻⁶ cm/s; F ([9]; BLD = below limit of detection): Bld
,,,6.59,CN1Cc2cc(ccc2S(=O)(=O)C2CC2)NC(=O)OCc2cccc(c2)[C@@H](Nc2ccc3c(N)nccc3c2)C1=O,,
8.42,4,4,> 8.30,COc1ccc2cc1[C@@H](C)CN(C)C(=O)Nc1ccc(S(=O)(=O)C3CC3)c(c1)CN(C)C(=O)[C@@H]2Nc1ccc2c(N)ncc(F)c2c1,,
7.17,74,14,,C[C@H]1CC(=O)Nc2ccc(S(=O)(=O)C3CC3)c(c2)CN(C)C(=O)[C@H](Nc2ccc3c(N)ncc(F)c3c2)c2ccc(OCC(F)F)c1c2,23,pKi (Kallikrein-1): 7.64; pKi [7]: 5.24
,,,7.10,CN1Cc2cc(ccc2S(=O)(=O)C2CC2)NC(=O)N(Cc2ccccc2)CCc2cccc(c2)[C@@H](Nc2ccc3c(N)ncc(F)c3c2)C1=O,,
7.04,,,,CN1Cc2cc(ccc2S(=O)(=O)C2CC2)NC(=O)CCc2cc(ccc2O)[C@@H](Nc2ccc3c(N)ncc(F)c3c2)C1=O,14,
,6,6,7.33,COc1ccc2cc1[C@H](C)CN(C)C(=O)Nc1ccc(S(=O)(=O)C3CC3)c(c1)CN(C)C(=O)C2Nc1ccc2c(N)nccc2c1 (mixture of isomers),,
,,,6.82,CN1Cc2cc(ccc2S(=O)(=O)C2CC2)NC(=O)N(CC2CCC2)CCc2cccc(c2)C(Nc2ccc3c(N)ncc(F)c3c2)C1=O (racemic),,
,12,5,7.23,CN1Cc2cc(ccc2S(=O)(=O)C2CC2)NC(=O)N(CC2CC2)CCc2cccc(c2)C(Nc2ccc3c(N)ncc(F)c3c2)C1=O (racemic),,
